# Experimental data published in PubChem BioAssay AID588747 (Vanderbilt Specialized Chemistry Center, 2011).
# Calls of active or inactive are those of the source.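 How the source made its calls: active means a dose-dependent rise in calcium signal, with potency and percent of maximal acetylcholine response fitted; inactive means the rest.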
# Molecular target: Muscarinic acetylcholine receptor M5 (Homo sapiens) (UniProt P08912)
# Assay: potentiation of ACh at human M5 – CHO cells, calcium fluorescence, counter-screen for M4 PAM project, dose response (AID 588747)
# Details: CHO hM5, calcium Fluo-4 fluorescence, ACh EC20 potentiation; series mostly up to 30 µM
# In short: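 Test system: CHO cells expressing human muscarinic M5 receptor | Buffer or medium: HBSS with HEPES and 2.5 mM probenecid | Doses: Series up to 30 µM, 0.3% DMSO | Schedule: Compound pre-incubation 144 s, EC80 ACh 86 s after EC20, 37 °C | Detection: Fluo-4 calcium fluorescence | Control set: Maximal ACh (1 mM)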
# Chain of Muscarinic acetylcholine receptor M5 (Homo sapiens) (P08912 whole entry, looked up): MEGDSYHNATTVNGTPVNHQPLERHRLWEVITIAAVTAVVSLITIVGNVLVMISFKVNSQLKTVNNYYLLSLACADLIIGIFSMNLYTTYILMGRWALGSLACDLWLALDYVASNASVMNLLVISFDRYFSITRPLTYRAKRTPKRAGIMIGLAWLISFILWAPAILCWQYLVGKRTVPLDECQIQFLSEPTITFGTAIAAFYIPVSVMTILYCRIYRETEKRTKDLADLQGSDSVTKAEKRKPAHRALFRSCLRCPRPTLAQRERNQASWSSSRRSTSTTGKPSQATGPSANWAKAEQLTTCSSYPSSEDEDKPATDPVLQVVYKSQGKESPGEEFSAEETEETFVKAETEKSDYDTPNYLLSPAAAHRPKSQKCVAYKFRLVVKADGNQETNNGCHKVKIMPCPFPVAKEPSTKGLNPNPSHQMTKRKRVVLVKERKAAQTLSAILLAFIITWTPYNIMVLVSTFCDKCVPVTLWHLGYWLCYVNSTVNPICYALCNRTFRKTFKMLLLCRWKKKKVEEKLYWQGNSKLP
row,Compound,outcome
1,Cc1nc2sc(C(=O)NC3CC3)c(N)c2c(C)c1Cl,inactive
2,Cc1nc2sc(C(=O)NCc3ccncn3)c(N)c2c(C)c1Cl,inactive
3,Cc1nc2sc(C(=O)NCc3nccs3)c(N)c2c(C)c1Cl,inactive
4,Cc1nc2sc(C(=O)NCc3cccc(F)c3F)c(N)c2c(C)c1Cl,inactive
5,Cc1nc2sc(C(=O)NCCc3ccncc3)c(N)c2c(C)c1Cl,inactive
